According to ChEMBL document CHEMBL1135983, “Cyclohexylmethylpiperidinyltriphenylpropioamide: a selective muscarinic M(3) antagonist discriminating against the other receptor subtypes” (J Med Chem, 2002):

Assays:
[1] = target: T1, Muscarinic acetylcholine receptor M1 (Homo sapiens, UniProt P11229); test: biochemical; format: cell-based, CHO
T1 sequence (P11229 whole entry): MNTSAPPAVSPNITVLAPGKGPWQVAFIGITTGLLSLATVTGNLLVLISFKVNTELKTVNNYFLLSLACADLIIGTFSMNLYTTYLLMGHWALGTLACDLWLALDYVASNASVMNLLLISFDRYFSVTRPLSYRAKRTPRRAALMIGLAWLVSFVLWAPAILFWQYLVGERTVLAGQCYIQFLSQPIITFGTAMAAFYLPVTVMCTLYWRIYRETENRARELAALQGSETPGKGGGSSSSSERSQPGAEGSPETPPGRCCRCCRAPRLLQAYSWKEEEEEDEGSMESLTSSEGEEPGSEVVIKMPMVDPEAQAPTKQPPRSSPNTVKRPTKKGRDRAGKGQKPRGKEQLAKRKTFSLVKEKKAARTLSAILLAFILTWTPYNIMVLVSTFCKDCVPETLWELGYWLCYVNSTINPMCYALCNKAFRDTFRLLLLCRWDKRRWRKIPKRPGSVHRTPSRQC

[2] = target: T2, Muscarinic acetylcholine receptor M2 (Homo sapiens, UniProt P08172); test: Binding affinity (Ki) against binding of [3H]NMS to membranes from CHO cells expressing cloned human Muscarinic acetylcholine receptor M2; format: cell membranes
T2 sequence (P08172 whole entry): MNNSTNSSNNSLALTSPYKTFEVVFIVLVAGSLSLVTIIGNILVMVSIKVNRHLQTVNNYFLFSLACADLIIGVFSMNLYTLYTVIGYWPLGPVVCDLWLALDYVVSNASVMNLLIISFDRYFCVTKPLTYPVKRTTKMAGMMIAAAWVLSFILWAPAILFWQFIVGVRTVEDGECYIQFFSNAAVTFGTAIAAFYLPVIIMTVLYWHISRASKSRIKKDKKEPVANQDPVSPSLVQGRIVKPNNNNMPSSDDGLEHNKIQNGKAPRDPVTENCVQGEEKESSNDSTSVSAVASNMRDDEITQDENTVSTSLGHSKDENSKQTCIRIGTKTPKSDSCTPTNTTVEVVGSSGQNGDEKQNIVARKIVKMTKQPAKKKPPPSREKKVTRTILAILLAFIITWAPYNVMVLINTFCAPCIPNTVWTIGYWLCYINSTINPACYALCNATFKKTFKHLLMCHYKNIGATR

[3] = target: T3, Muscarinic acetylcholine receptor M5 (Homo sapiens, UniProt P08912); test: Binding affinity (Ki) against binding of [3H]NMS using membranes from CHO cells expressing cloned human Muscarinic acetylcholine receptor M5; format: cell membranes
T3 sequence (P08912 whole entry): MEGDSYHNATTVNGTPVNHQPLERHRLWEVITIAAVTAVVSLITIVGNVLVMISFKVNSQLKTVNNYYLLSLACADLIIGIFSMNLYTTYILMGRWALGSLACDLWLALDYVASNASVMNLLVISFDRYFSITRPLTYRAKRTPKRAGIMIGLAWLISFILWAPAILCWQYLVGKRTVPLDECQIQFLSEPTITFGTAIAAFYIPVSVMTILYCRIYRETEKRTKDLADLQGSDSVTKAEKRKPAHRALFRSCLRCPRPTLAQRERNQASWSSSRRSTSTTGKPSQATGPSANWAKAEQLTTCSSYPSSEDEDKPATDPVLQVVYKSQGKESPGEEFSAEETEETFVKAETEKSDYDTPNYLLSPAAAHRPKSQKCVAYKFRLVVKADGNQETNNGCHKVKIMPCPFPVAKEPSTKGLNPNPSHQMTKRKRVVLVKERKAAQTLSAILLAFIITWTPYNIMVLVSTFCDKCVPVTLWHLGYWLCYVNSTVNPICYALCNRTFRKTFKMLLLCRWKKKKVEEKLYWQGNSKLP

[4] = target: Muscarinic acetylcholine receptor M3 (Homo sapiens, UniProt P20309); test: biochemical; format: cell-based, CHO
[5] = target: T4, Muscarinic acetylcholine receptor M4 (Homo sapiens, UniProt P08173); test: Binding affinity (Ki) against binding of [3H]NMS using membranes from CHO cells expressing cloned human Muscarinic acetylcholine receptor M4; format: cell membranes
T4 sequence (P08173 whole entry): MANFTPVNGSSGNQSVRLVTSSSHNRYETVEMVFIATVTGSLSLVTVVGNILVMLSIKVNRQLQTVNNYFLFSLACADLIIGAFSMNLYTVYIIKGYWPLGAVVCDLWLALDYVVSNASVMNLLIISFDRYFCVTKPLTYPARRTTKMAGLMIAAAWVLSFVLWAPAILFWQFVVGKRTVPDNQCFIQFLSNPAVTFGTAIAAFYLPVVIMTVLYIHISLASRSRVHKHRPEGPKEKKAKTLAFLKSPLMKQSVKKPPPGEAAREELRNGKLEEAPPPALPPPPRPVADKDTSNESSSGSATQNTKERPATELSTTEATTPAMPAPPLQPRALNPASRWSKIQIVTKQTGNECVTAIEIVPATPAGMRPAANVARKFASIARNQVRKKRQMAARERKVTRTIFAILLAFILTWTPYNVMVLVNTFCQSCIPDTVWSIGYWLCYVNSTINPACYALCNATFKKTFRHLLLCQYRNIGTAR

Homo sapiens [6] = organism: Homo sapiens; test: Selectivity ratio (m4/m3)
How it was run: (§1)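 Binding affinities (Ki) were measured at each of the five muscarinic receptor subtypes (m1–m5), with the m3 receptor being human and expressed in CHO cells. The ratio compares the m4 or m5 Ki with the m3 Ki. Values are the mean of two or more independent assays.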

Homo sapiens [7] = organism: Homo sapiens; test: Selectivity ratio (m5/m3)
How it was run: as §1

Rattus norvegicus [8] = test: 50% in vivo effective dose that inhibits ACh-induced pressor response (M1) in rat assay systems after intravenous administration was reported; format: functional
Rattus norvegicus [9] = test: 50% in vivo effective dose that inhibits Ach-induced bradycardia (M2) in rat assay systems after intravenous administration was reported; format: functional
Rattus norvegicus [10] = test: 50% in vivo effective dose that inhibits ACh-induced bronchoconstriction (M3) in rat assay systems after intravenous administration was reported; format: functional

Muscarinic acetylcholine receptor M3, sequence (P20309 whole entry): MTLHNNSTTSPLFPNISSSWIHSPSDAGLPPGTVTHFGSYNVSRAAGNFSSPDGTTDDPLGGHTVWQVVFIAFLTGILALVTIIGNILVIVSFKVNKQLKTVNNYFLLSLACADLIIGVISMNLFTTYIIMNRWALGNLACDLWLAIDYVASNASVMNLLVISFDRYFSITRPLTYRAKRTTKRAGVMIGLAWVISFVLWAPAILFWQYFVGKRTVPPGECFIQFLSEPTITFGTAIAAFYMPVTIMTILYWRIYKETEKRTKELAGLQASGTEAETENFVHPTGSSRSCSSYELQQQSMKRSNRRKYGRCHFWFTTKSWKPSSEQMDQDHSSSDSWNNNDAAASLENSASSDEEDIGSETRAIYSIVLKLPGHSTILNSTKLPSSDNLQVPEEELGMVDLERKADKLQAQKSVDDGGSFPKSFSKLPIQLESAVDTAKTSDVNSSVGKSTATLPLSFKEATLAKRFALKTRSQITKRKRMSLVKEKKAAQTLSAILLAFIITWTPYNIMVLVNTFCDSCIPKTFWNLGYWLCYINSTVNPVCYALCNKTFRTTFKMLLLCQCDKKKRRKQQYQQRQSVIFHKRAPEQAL

| Compound | Ki [1] [nM] | Ki [2] [nM] | Ki [3] [nM] | Ki [4] [nM] | Ki [5] [nM] | Selectivity (Homo sapiens [6]) | Selectivity (Homo sapiens [7]) | ED50 (Rattus norvegicus [8]) [mg/kg] | ED50 (Rattus norvegicus [9]) [mg/kg] | ED50 (Rattus norvegicus [10]) [µg/kg] |
| --- | --- | --- | --- | --- | --- | --- | --- | --- | --- | --- |
| O=C(CNC(=O)[C@@H]1CCCN1C(=O)CC(c1ccccc1)(c1ccccc1)c1ccccc1)NC[C@H]1CCCN(CC2CCCCC2)C1 | 150 | 13 | 2000 | 2.2 | 43 | 19 | 890 | – | – | – |
| O=C(CCCNC(=O)CNC(=O)CC(c1ccccc1)(c1ccccc1)c1ccccc1)NCC1CCCN(CC2CCCCC2)C1 (configuration not stated) | 300 | 270 | 1100 | 3.3 | 74 | 22 | 320 | – | – | – |
| O=C(CCNC(=O)[C@@H]1CCCN1C(=O)CC(c1ccccc1)(c1ccccc1)c1ccccc1)NC[C@H]1CCCN(CC2CCCCC2)C1 | 150 | 12 | 58 | 0.27 | 11 | 42 | 210 | – | – | – |
| O=C(CCNC(=O)CNC(=O)CC(c1ccccc1)(c1ccccc1)c1ccccc1)NC[C@H]1CCCN(CC2CCCCC2)C1 | 120 | 30 | 37 | 0.31 | 14 | 45 | 120 | > 3 | 1.55 | 15 |
| CN1[C@@H]2CC[C@H]1C[C@@H](OC(=O)C(CO)c1ccccc1)C2 (some centres not stated) [ATROPINE] | – | – | – | – | – | – | – | 0.016 | 0.0052 | 4.3 |
| O=C(CCCCCNC(=O)CC(c1ccccc1)(c1ccccc1)c1ccccc1)NC[C@H]1CCCN(CC2CCCCC2)C1 | 110 | 72 | 210 | 1 | 30 | 30 | 200 | – | – | – |
| O=C(CCCNC(=O)CC(c1ccccc1)(c1ccccc1)c1ccccc1)NCCC(=O)NCC1CCCN(CC2CCCCC2)C1 (configuration not stated) | 77 | 17 | 200 | 2.1 | 60 | 29 | 95 | – | – | – |
| O=C(CCNC(=O)CC(c1ccccc1)(c1ccccc1)c1ccccc1)NCCC(=O)NC[C@H]1CCCN(CC2CCCCC2)C1 | 36 | 44 | 30 | 0.76 | 31 | 41 | 40 | – | – | – |
| O=C(NC[C@H]1CCCN(CC2CCCCC2)C1)[C@H]1CCCN1C(=O)[C@@H]1CCCN1C(=O)CC(c1ccccc1)(c1ccccc1)c1ccccc1 | 14 | 0.82 | 150 | 0.25 | 2.3 | 9 | 580 | – | – | – |
